Screens from PubChem BioAssay.
In the library only some 2.1% were active in any assay of this set; here they are far more common.
NOD2-RIPK2 inh – NOD2-RIPK2 protein interaction inhibition; O43353; CHO BLA complementation NOD2-RIPK2, CCF4 ratio; actives 0.38% (n = 360,000); inhibition, % at 4.98 µM; in the data active means inhibition above about 21%
TLR9-MyD88 block – blocks human TLR9 binding to MyD88. Q9NR96+Q99836. CHO BLA complementation TLR9-MyD88, CCF4 FRET ratio. inhibition, % at 4.98 µM. actives 0.21% (n = 340,000). AID 504734;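 active means inhibition above the mean over all tested compounds plus 3 SD, cut at about 21% in these data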
TLR4-MyD88 BLA – inhibitors of human TLR4-MyD88 binding | inhibition, % at 8.4 µM | HeLa CL3-4 TLR4/MyD88 BLA complementation, FRET ratio | actives 0.18% (n = 200,000); in the data active means inhibition above about 25%
MC4R barr agon – activates human MC4R beta-arrestin recruitment; P32245; U2OS MC4R beta-arrestin complementation, luminescence; percent of melanotan II response, DMSO zero; activation, % at 8.9 µM; actives 0.98% (n = 360,000);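 active means activation above a per-plate cutoff, the mean activation of sample wells on that plate plus 3 SD, cut at about 8% in these data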
Target sequence (P32245 whole entry, looked up): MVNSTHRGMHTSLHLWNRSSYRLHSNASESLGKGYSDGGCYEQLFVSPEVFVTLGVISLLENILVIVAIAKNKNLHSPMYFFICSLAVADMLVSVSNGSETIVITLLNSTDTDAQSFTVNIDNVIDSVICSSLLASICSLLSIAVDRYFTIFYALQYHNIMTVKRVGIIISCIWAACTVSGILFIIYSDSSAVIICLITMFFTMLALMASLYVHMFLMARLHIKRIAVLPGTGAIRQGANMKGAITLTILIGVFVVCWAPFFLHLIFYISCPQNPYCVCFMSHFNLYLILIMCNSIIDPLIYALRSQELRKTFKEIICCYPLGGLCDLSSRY
MIN6 prolif – MIN6 beta-cell proliferation induction. actives 0.29% (n = 330,000). MIN6 cells proliferation, ATPlite luminescence, 48 h; cells starved in 0.2% serum; 100% = growth in 10% serum. proliferation, % at 10 µM. AID 2380;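 active means compounds whose signal lies at least 3.5 SD above the mean of all wells on their plate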
MC4R antagonist – blocks human MC4R cAMP signaling. P32245. MC4R-expressing cells, MTII-stimulated cAMP, LANCE TR-FRET. inhibition, % at 6.5 µM. actives 0.48% (n = 360,000);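 active means inhibition above its plate's cutoff, the mean of tested wells on that plate plus 3 SD, cut at about 29% in these data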
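Material: U2OS-MC4R stable cell line | Reagent: Melanotan II challenge after compound preincubation | Doses: One concentration, 6.5 µM nominal | Incubation: 30-min compound preincubation, 1-h Melanotan II challenge, 1-h detection, room temperature | Signal: TR-FRET cAMP assay | Replicates: One well per compound, no replicates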
MC4R barr conf – human MC4R beta-arrestin agonism confirmation; shares compounds with MC4R barr agon; U2OS MC4R beta-arrestin recruitment, luminescence; scaled DMSO 0%, Melanotan II 100%; activation, % at 8.9 µM; actives 31% (n = 2,400);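 active means mean activation across replicates above the hit cutoff set in the earlier primary screen, cut at about 8% in these data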
MOR-DOR barr ag – OPRM1-OPRD1 heterodimer agonism counter-screen; shares compounds with MC4R barr agon; U2OS PathHunter beta-arrestin, beta-gal luminescence; percent of deltorphin B response, DMSO zero; activation, % at 9.2 µM; actives 5.8% (n = 2,400); AID 602194;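 active means mean activation across replicates exceeds the hit threshold derived in the earlier primary screen, cut at about 18% in these data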
A number is an active result; – = inactive; · = no result shown.

SMILES | NOD2-RIPK2 inh | TLR9-MyD88 block | TLR4-MyD88 BLA | MC4R barr agon | MIN6 prolif | MC4R antagonist | MC4R barr conf | MOR-DOR barr ag
O=C(O)c1cccc2c1C(=O)N(CC1CCCO1)C2 (configuration not stated) | – | – | – | – | – | – | · | ·
C=CCNC(=S)N/N=C/c1ccc(-c2ccc(Cl)cc2Cl)o1 | – | – | · | 10 | – | – | – | –
COc1ccc(CCN(C)CC(O)COc2ccc(C(C)=O)cc2OC)cc1OC (configuration not stated) | – | – | · | – | – | – | · | ·
CCOc1ccccc1C(=O)OCC(=O)NCC1CCCCC1 | – | – | · | – | – | – | · | ·
O=C(O)CCCCCN1C(=O)/C(=C/c2cn(-c3ccccc3)nc2-c2cccs2)SC1=S | – | – | · | – | · | – | · | ·
CN1CCN(c2cc(-c3cccc(C(=O)O)c3)nc3ccnn23)CC1 | – | · | · | – | · | – | · | ·
Cc1csc(NC(=O)c2cc(-c3ccccc3)nc3ccccc23)n1 | – | – | – | 12 | – | – | – | –
CC(C)[C@H](NC(=O)[C@H](Cc1ccccc1)n1c(=O)[nH]c2ccccc2c1=O)C(=O)N1CCC[C@@H]1C(=O)O | – | – | · | – | – | – | · | ·
Nc1c(C(=O)NCc2ccc3c(c2)OCO3)nnn1Cc1cccc(F)c1 | – | – | · | – | – | – | · | ·
O=C1CN(C(=O)COC(=O)/C=C/c2ccc(OC(F)F)cc2)c2ccccc2N1 | – | – | – | 11 | – | – | – | –
CC1=NCCN1S(=O)(=O)c1ccccc1[N+](=O)[O-] | – | – | – | – | – | – | · | ·
O=C(CSc1nc2cc3ccccc3cc2[nH]1)Nc1ccc(F)cc1 | – | – | – | 9.6 | – | – | – | –
Cc1ccc(C(=O)CN2C(=O)c3ccccc3S2(=O)=O)cc1 | – | – | · | – | – | – | · | ·
Cc1ccc(Cl)cc1NC(=O)c1ccccc1OCC(=O)Nc1ccc(Cl)cc1 | – | – | – | 15 | – | – | 8.2 | –
CC(=O)N1/C(=C/c2ccc(N(C)C)cc2)C(=O)c2ccccc21 | – | – | – | – | · | – | · | ·
O=[N+]([O-])c1ccc(Cl)c(CN2CCN(c3ncc(Cc4ccccc4)cn3)CC2)c1 | – | · | · | · | · | · | · | ·
CSc1nc2sc3c(c2c(=O)n1C)CCC3 | – | – | · | – | – | – | · | ·
CCOc1ccc(NC(=O)/C=C/c2ccccc2)c([N+](=O)[O-])c1 | – | – | – | 13 | – | – | – | –
Cc1ccc(C)c(N(C(=O)c2csnn2)C(C(=O)NC2CCCCC2)c2ccccn2)c1 (configuration not stated) | – | – | · | – | – | – | · | ·
N#C/C(=C\c1ccncc1)c1nc2ccccc2o1 | – | · | · | – | – | – | · | ·
Cc1cc(/C=C2\NC(=O)N(Cc3ccc(Cl)cc3)C2=O)c(C)n1C | – | – | – | – | · | – | · | ·
Nc1c(C(=O)NCc2ccc3c(c2)OCO3)nnn1Cc1ccc(Br)cc1 | – | – | · | 18 | – | – | – | –
CCc1ccc(-n2cnc3cc(C(=O)NCC(OC)OC)ccc32)cc1 | – | – | · | – | – | – | · | ·
O=C(NCCc1c[nH]c2ccccc12)c1[nH]c(C(F)(F)F)nc1-c1ccccc1 | – | · | · | · | · | · | · | ·
CCCCn1nnnc1C(C1CC1)N1CCN(C/C=C/c2ccccc2)CC1 (configuration not stated) | – | · | · | · | · | · | · | ·
SMILES | NOD2-RIPK2 inh | TLR9-MyD88 block | TLR4-MyD88 BLA | MC4R barr agon | MIN6 prolif | MC4R antagonist | MC4R barr conf | MOR-DOR barr ag
CCc1ccc(NC(=O)COc2ccc(/C=C(/C#N)c3nc4ccccc4[nH]3)cc2OC)cc1 | – | – | – | 69 | – | – | 17 | 23
CCCCN(C=O)c1c(CC)nc2ccc(C(=O)N(C)Cc3ccccc3)cn12 | – | · | · | – | · | – | · | ·
CCCNC(=O)c1ccc(-c2nc3ccccc3s2)s1 | – | – | – | 11 | – | – | – | –
CC(C)C1C(C#N)=C(N)Oc2n[nH]c(-c3cccs3)c21 (configuration not stated) | – | – | – | – | – | – | · | ·
COc1cc(NC(=O)Nc2nc(C(N)Cc3ccc(C(F)(F)F)cc3)cs2)cc(OC)c1OC (configuration not stated) | – | · | · | 20 | · | – | 21 | –
CSc1ccccc1-c1nnc(-c2ccc(Cl)cc2Cl)o1 | – | – | – | – | – | – | · | ·
COc1ccc2cc3cc(C(=O)Nc4ccc5c(c4)OCCO5)oc3nc2c1 | – | – | – | 43 | – | – | – | –
OCC1OC(n2cnc3ccccc32)CC1O (configuration not stated) | – | – | · | – | – | – | · | ·
CCN(CC(=O)Nc1c(C(=O)OC)[nH]c2ccccc12)c1ccc2c(c1)OCO2 | – | – | – | – | – | – | · | ·
CCCCNC(=O)C1C(c2ccc(C(F)(F)F)cc2)=Nc2ccccc2N1C(=O)c1cccc(C(F)(F)F)c1 (configuration not stated) | – | · | · | · | · | · | · | ·
O=C(NC(=S)Nc1ccc(N2CCOCC2)cc1)c1ccc(Cl)cc1 | – | – | – | 14 | – | – | – | –
Cc1nn(-c2ccccc2)c2nc(-c3ccccc3)cc(C(=O)N3CCOCC3)c12 | – | – | – | – | – | – | · | ·
CN(Cc1ccccc1)C(=O)c1cccc(NC(=O)Cc2ccc(NC(=O)C3CCN(C(=O)C4CCC4)CC3)cc2)c1 | – | – | · | – | · | – | · | ·
CN(C)c1ccc(C(=S)N2CCN(S(=O)(=O)c3ccccc3)CC2)cc1 | – | – | · | – | – | – | · | ·
COCCCn1c(=O)c2ccccc2n(Cc2ccc(C)cc2)c1=O | – | – | · | – | – | – | · | ·
Cc1ccc(C(=O)NCc2ccccn2)cc1S(=O)(=O)N1CCOCC1 | – | – | · | – | – | – | · | ·
CSCCC(=O)N1CCC(CCC(=O)NC2CC2)CC1 | – | – | · | – | – | – | · | ·
Cc1ccc(C)c(Cn2cnc3c(nnn3-c3ccc(F)cc3)c2=O)c1 | – | – | – | 13 | – | – | – | –
CC(CCc1ccccc1)NC(=O)c1ccc(NC(=O)c2ccc(Cl)cc2Cl)cc1 (configuration not stated) | – | – | – | 9.9 | – | – | – | –
Cc1cc(SCc2cc(=O)[nH]c3ccccc23)nc2ccccc12 | – | – | – | 12 | – | – | – | –
